Data on 6 molecules can be found in ChEMBL document CHEMBL3120162, “Sesquiterpenes from Neurolaena lobata and their antiproliferative and anti-inflammatory activities” (J Nat Prod, 2014).

The test system of test [1] is HUVEC. In words: Inhibition of LPS-induced IL-8 secretion in HUVEC expressing TERT treated for 15 mins prior to LPS challenge measured after 6 hrs by ELISA. Type of test: functional, Homo sapiens. The method in brief: (§1)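 Immortalized HUVEC (hTERT) were grown in medium 199 with 20% FBS, glutamine and ECGS/heparin. Compounds were added in medium with 5% FBS (final 30 μM) 15 min before a stimulus: TNF-α 30 ng/mL or LPS 100 ng/mL final. Media were collected after 6 h and IL-8 protein was measured by ELISA with TMB substrate. Sextuplicates, BAY positive control, ANOVA.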
A general note: ELISA stands for enzyme-linked immunosorbent assay.

For test [2], the system named is HUVEC. Kind of test: Inhibition of TNF-alpha-induced IL-8 secretion in HUVEC expressing TERT treated for 15 mins prior to LPS challenge measured after 6 hrs by ELISA. Format: functional, Homo sapiens. The method in brief:
as §1

The next test relates to A2780. In words: Antiproliferative activity against human A2780 cells assessed as inhibition of cell proliferation after 72 hrs by MTT assay. Format: functional, cell-based. To be noted: A2780, 72 h. The method in brief:
(§2)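 Cells seeded at 5000/well and allowed to attach overnight, then given fresh medium with test agents (from 10 mM DMSO stocks; at most 0.3% DMSO in medium) for 72 h. 5 mg/mL MTT solution was added for 4 h, and formazan was dissolved in DMSO and read at 545 nm. Untreated cells served as negative control and cisplatin as reference. Two plates, ≥5 parallel wells each. IC50 from sigmoidal dose-response fits.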
On the technique in general: Formazan colour is commonly taken as a measure of viable cells.

The subject of test [3] is HUVEC. Kind of test: Inhibition of TNF-alpha-induced IL-8 secretion in HUVEC expressing TERT at 30 uM treated for 15 mins prior to LPS challenge measured after 6 hrs by ELISA. Format: functional, cell-based. To be noted: Homo sapiens. The method in brief: as §1
For a further test, the system named is A-431. In words: Antiproliferative activity against human A431 cells assessed as inhibition of cell proliferation after 72 hrs by MTT assay. To be noted: A-431, 72 h. Type of test: functional, cell-based. The procedure, abridged: as §2
A further test has as its system HeLa. In words: Antiproliferative activity against human HeLa cells assessed as inhibition of cell proliferation after 72 hrs by MTT assay. Type of test: functional, cell-based. The procedure, abridged: as §2
The next test has as its system MCF7. Kind of test: Antiproliferative activity against human MCF7 cells assessed as inhibition of cell proliferation after 72 hrs by MTT assay. Type of test: functional, cell-based. As to conditions: MCF7, 72 h. The method in brief:
as §2

The subject of test [4] is HUVEC. In words: Inhibition of LPS-induced IL-8 secretion in HUVEC expressing TERT at 30 uM treated for 15 mins prior to LPS challenge measured after 6 hrs by ELISA. Type of test: functional, cell-based. As to conditions: Homo sapiens. The method in brief:
as §1

Usually IC50 stands for the concentration at which inhibition is half-maximal.

Active and inactive are the calls of the source. The rule behind the calls is not given here. Bounds are passed on as bounds.

Consider `Cc1ccc(S(=O)(=O)/C=C/C#N)cc1`, for which the “inhibition (INH)” value came to 12.7% in the test with HUVEC [1] and 23.7% in the test with HUVEC [2].
Take `C=C1C(=O)O[C@@H]2[C@@H]1[C@H](OC(=O)CC(C)C)C[C@@]1(C)[C@H](O)C[C@H](OC(C)=O)C(=C)[C@H]21` (relative stereo): the IC50 in the test on A2780 is 7.2 µM; with A-431, 5.3 µM; in the test with HeLa, greater than 10 µM; with MCF7 it was greater than 10 µM. For the same molecule, the inhibition entry in the test with HUVEC [3] is “inactive”. In addition, in the test with HUVEC [4], the inhibition result was “Active”.
As for `C=C1C(=O)O[C@@H]2/C=C(\C)[C@H](O)C[C@H]3O[C@]3(C)C[C@@H](OC(=O)CC(C)C)[C@@H]12` (relative stereo), the IC50 is 4.7 µM with A2780, 7.2 µM in the test on A-431, greater than 10 µM in the test with HeLa and 7.2 µM with MCF7. In the test on HUVEC [3], the inhibition entry was “inactive”. In the test on HUVEC [4], the inhibition result was “Active”.
Consider `C=C1C(=O)O[C@@H]2[C@@H](O)[C@@H](C)C3=CC(=O)[C@](C)(O3)[C@H](O)[C@@H](OC(=O)CC(C)C)[C@@H]12` (relative stereo), for which the IC50 with A2780, in the test on A-431, in the test on HeLa and in the test with MCF7 was greater than 10 µM in each case. For the same molecule, the inhibition entry in the test on HUVEC [3] is “inactive”. Besides, the inhibition entry in the test with HUVEC [4] was “Active”.
For the molecule `C=C1C(=O)O[C@@H]2C[C@@]3(C)O[C@H](O[C@H]3CC(=O)C(C)=O)[C@@H](OC(=O)CC(C)C)[C@@H]12` (relative stereo), the 50% inhibitory concentration (IC50) in the test on A2780 is 5.4 µM; in the test on A-431 it was 6.8 µM; in the test with HeLa, greater than 10 µM; in the test with MCF7 it was greater than 10 µM. Moreover, the inhibition entry with HUVEC [3] was “inactive”. Moreover, the inhibition entry in the test on HUVEC [4] was “Active”.
For `C=C1C(=O)O[C@@H]2C[C@]3(C)O[C@@H](O[C@@H]3CC(=O)C(C)=O)[C@@H](OC(=O)CC(C)C)[C@@H]12` (relative stereo), the IC50 was 9.8 µM with A2780, greater than 10 µM in the test with A-431, greater than 10 µM in the test on HeLa and greater than 10 µM in the test with MCF7. For the same molecule, the inhibition entry in the test on HUVEC [3] is “inactive”. For the same molecule, the inhibition result in the test on HUVEC [4] is “Active”.
